Publication PMC3101112 (Cancer Management and Research, 2011)

Key:
FLT3 = FLT3 (Homo sapiens, UniProt P36888); assay: Biochemical inhibition profile, FLT3; settings: read-out: Biochemical Inhibition Profile IC50, FLT3
[1] = QTc assessment in patients with relapsed AML; format: in vivo, human; settings: after the single-dose administration, 48-hour follow-up
In short: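 QTc was corrected by both Bazett and Fridericia formulas and compared with baseline across the 48 h after a single 50 mg oral dose. QTc was set against test-compound plasma concentration. Grade 3 was defined as >500 msec or a rise of >60 msec from baseline, confirmed by 12-lead ECG.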

TIE2 = TIE2 (Homo sapiens, UniProt Q02763); assay: Cell-based target inhibition assay, CHO - Clone113, pTIE2; settings: read-out: Cell-Based Target Inhibition Assays IC50, pTIE2 pY99, stable over-expression of TIE2
VEGF-R1 = VEGF-R1 (Homo sapiens, UniProt P17948); assay: Biochemical inhibition profile, VEGF-R1; settings: read-out: Biochemical Inhibition Profile IC50, VEGF-R1
PDGF-Rb = PDGF-Rb (Homo sapiens, UniProt P09619); assay: Biochemical inhibition profile, PDGF-Rb; settings: read-out: Biochemical Inhibition Profile IC50, PDGF-Rb
EPHA5 = EPHA5 (Homo sapiens, UniProt P54756); assay: Biochemical inhibition profile, EPHA5; settings: read-out: Biochemical Inhibition Profile IC50, EPHA5
EPHA2 = EPHA2 (Homo sapiens, UniProt P29317); assay: Biochemical inhibition profile, EPHA2; settings: read-out: Biochemical Inhibition Profile IC50, EPHA2
KDR = KDR (Homo sapiens, UniProt P35968); assay: Biochemical inhibition profile, KDR; settings: read-out: Biochemical Inhibition Profile IC50, KDR
EPHA1 = EPHA1 (Homo sapiens, UniProt P21709); assay: Biochemical inhibition profile, EPHA1; settings: read-out: Biochemical Inhibition Profile IC50, EPHA1
EPHA3 = EPHA3 (Homo sapiens, UniProt P29320); assay: Biochemical inhibition profile, EPHA3; settings: read-out: Biochemical Inhibition Profile IC50, EPHA3
Adverse events = format: in vivo, human
In short: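 Five relapsed AML patients took test compound 50 mg/day as a once-daily oral capsule after an ~8 h fast, with breakfast at least 60 min later. A single-dose visit came first, then multidose treatment for four weeks (two weeks after amendment). Adverse events were graded by CTCAE v3.0. Dose-limiting toxicity definitions covered Grade ≥3 nonhematological events and Grade 3/4 QTc or blood-pressure changes.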

EPHA7 = EPHA7 (Homo sapiens, UniProt Q15375); assay: Biochemical inhibition profile, EPHA7; settings: read-out: Biochemical Inhibition Profile IC50, EPHA7
FLT4 = FLT4 (Homo sapiens, UniProt P35916); assay: Biochemical inhibition profile, FLT4; settings: read-out: Biochemical Inhibition Profile IC50, FLT4
[2] = Maximum CTC grade 1, n = 5 patients, regardless of causality
[3] = Maximum CTC grade 2, n = 5 patients, regardless of causality
[4] = Maximum CTC grade 3, n = 5 patients, regardless of causality
[5] = Maximum CTC grade 4, n = 5 patients, regardless of causality

VEGF-R1, sequence (P17948 27-1338): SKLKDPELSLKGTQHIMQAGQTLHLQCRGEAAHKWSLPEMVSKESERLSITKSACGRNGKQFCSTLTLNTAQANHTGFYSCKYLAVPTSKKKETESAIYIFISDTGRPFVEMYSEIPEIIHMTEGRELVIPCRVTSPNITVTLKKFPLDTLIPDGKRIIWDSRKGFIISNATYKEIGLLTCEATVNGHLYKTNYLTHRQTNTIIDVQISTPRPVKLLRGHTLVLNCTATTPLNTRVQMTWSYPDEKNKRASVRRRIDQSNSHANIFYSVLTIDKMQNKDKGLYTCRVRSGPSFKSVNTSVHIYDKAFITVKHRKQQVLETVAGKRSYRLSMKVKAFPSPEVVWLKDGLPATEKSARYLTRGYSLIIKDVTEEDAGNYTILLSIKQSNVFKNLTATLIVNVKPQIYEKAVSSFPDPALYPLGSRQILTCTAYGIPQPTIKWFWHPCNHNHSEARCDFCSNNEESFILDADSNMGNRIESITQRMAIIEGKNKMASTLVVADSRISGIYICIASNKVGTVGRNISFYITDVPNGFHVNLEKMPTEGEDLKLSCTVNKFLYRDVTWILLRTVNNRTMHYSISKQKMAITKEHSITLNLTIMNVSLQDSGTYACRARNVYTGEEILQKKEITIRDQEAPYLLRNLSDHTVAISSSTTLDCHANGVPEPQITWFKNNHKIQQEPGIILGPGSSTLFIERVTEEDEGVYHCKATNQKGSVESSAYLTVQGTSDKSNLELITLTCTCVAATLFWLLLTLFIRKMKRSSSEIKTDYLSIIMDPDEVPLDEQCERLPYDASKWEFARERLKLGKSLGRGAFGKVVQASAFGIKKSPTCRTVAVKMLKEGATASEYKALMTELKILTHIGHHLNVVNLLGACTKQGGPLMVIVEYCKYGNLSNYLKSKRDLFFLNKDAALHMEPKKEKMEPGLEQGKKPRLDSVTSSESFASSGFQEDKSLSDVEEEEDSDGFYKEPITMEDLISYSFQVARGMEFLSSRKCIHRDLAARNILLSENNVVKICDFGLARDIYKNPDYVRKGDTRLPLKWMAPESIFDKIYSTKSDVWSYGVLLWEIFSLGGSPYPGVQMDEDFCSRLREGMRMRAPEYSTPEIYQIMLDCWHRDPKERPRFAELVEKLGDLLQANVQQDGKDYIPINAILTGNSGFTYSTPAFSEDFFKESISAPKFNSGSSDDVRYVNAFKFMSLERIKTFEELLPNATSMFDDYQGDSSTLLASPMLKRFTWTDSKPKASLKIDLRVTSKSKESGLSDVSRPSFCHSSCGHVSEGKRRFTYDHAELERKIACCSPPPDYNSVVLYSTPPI
FLT3, sequence (P36888 27-993): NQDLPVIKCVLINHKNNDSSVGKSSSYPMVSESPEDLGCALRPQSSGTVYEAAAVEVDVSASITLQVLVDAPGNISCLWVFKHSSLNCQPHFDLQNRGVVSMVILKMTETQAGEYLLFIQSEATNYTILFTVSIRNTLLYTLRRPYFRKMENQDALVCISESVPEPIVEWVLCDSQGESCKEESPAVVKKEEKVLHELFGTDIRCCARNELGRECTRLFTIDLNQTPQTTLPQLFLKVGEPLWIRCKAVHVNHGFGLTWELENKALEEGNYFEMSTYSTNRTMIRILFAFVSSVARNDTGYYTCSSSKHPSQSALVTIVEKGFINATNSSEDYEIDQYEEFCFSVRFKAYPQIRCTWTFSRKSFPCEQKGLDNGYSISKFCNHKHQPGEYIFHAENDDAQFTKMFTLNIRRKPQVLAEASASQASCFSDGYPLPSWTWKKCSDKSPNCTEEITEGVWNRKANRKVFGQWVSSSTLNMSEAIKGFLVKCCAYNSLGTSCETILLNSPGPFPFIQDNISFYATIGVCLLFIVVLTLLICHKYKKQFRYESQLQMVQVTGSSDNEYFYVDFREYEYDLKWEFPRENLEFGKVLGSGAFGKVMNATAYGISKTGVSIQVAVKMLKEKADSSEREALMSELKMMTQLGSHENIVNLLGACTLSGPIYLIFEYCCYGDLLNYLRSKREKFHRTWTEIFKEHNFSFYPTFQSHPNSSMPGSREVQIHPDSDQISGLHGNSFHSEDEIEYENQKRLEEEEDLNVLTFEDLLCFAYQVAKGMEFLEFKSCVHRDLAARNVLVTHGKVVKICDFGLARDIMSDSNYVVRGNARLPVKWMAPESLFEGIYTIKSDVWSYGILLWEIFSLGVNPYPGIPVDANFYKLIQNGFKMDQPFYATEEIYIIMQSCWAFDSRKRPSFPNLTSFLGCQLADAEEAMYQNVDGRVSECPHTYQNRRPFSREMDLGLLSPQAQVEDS
PDGF-Rb, sequence (P09619 33-1106): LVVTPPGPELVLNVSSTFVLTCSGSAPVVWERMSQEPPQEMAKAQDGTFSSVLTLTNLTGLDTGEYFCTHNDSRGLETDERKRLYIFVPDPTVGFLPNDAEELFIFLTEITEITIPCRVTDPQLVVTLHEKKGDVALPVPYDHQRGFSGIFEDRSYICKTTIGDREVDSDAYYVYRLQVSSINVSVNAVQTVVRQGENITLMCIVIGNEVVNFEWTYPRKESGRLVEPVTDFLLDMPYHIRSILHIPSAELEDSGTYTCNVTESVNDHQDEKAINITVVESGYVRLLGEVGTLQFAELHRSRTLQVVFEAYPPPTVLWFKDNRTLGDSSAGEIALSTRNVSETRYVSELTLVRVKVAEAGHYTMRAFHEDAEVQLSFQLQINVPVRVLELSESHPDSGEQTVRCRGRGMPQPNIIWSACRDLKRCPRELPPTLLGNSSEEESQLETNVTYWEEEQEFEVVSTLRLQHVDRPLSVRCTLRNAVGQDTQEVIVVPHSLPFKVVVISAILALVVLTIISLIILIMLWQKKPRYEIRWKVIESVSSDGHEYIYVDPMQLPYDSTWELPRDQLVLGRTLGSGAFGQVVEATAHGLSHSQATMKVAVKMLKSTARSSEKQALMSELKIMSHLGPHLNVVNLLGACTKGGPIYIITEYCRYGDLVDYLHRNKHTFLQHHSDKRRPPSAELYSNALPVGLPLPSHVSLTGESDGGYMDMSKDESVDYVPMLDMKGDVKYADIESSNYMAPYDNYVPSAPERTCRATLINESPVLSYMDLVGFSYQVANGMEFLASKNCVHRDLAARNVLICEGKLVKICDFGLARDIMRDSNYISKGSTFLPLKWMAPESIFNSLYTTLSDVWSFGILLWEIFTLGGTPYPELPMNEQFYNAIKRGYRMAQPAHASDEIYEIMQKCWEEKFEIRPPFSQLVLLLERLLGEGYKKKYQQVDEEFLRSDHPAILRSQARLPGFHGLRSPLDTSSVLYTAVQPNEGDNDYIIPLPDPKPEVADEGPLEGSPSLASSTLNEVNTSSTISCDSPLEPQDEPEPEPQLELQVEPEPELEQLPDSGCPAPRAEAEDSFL
FLT4, sequence (P35916 25-1363): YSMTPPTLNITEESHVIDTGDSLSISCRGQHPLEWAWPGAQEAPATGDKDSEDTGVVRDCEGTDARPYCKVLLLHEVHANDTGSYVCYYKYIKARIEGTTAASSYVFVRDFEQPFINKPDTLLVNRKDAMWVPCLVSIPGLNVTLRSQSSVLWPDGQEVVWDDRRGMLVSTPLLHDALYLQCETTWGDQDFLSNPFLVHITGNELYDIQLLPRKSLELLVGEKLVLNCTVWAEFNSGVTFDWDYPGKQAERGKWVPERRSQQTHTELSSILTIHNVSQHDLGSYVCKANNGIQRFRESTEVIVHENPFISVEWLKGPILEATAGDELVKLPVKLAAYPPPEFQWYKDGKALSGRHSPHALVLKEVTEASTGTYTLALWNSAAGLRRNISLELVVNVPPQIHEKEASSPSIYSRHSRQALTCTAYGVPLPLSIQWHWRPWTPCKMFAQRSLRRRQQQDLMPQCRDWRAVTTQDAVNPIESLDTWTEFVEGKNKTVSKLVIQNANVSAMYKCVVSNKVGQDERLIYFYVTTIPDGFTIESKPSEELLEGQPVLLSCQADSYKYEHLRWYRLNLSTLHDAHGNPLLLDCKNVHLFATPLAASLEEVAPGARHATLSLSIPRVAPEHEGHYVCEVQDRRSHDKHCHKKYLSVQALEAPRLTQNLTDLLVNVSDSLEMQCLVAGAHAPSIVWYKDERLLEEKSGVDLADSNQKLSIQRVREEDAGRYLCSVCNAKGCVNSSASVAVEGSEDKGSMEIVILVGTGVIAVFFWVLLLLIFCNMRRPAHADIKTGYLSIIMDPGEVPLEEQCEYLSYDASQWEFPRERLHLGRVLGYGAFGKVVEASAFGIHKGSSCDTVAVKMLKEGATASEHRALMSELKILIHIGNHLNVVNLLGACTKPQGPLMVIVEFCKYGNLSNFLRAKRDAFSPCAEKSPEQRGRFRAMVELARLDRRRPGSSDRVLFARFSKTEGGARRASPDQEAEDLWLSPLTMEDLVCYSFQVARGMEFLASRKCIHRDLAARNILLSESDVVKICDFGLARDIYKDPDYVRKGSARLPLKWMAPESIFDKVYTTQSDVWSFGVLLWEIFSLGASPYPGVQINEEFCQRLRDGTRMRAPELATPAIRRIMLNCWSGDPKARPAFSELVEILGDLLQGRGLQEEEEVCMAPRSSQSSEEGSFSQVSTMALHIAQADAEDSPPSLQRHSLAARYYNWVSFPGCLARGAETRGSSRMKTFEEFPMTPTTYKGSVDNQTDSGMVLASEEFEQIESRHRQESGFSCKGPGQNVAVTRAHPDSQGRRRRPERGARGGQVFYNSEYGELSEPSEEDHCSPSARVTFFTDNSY

SMILES: Cc1cc(-c2ccn3c(-c4ccc(CC(=O)Nc5cccc(C(F)(F)F)c5)c(F)c4)cnc3c2)ccn1 [LY2457546]
- IC50 (FLT3): 5.1 nM
- QTc prolongation after Bazet and Fridericia corrections [1]: not present
- IC50 (TIE2): 166 nM
- IC50 (VEGF-R1): 30.6 nM
- IC50 (PDGF-Rb): 25.7 nM
- IC50 (EPHA5): 10.7 nM
- IC50 (EPHA2): 37.4 nM
- IC50 (KDR): 28 nM
- IC50 (EPHA1): 616 nM
- IC50 (EPHA3): 99.8 nM
- Chapped lips, number of patients (Adverse events; [2]): 1
- Constipation, number of patients (Adverse events; [2]): 1
- Cough, number of patients (Adverse events; [2]): 1
- Diarrhea, number of patients (Adverse events; [2]): 2
- Epistaxis, number of patients (Adverse events; [2]): 1
- Facial swelling, number of patients (Adverse events; [2]): 1
- Fatigue, number of patients (Adverse events; [2]): 1
- Headache, number of patients (Adverse events; [2]): 3
- Hemangioma of liver, number of patients (Adverse events; [2]): 1
- Hematoma, number of patients (Adverse events; [2]): 1
- Hematuria, number of patients (Adverse events; [2]): 1
- Hemorrhoids, number of patients (Adverse events; [2]): 1
- Hepatomegaly, number of patients (Adverse events; [2]): 1
- Hyperhidrosis, number of patients (Adverse events; [2]): 1
- Hypokalemia, number of patients (Adverse events; [2]): 3
- Inguinal hernia, number of patients (Adverse events; [2]): 1
- Musculoskeletal pain, number of patients (Adverse events; [2]): 1
- Nausea, number of patients (Adverse events; [2]): 1
- Nephrolithiasis, number of patients (Adverse events; [2]): 1
- Oropharyngeal pain, number of patients (Adverse events; [2]): 1
- Osteoporosis, number of patients (Adverse events; [2]): 1
- Peripheral edema, number of patients (Adverse events; [2]): 1
- Petechiae, number of patients (Adverse events; [2]): 3
- Splenomegaly, number of patients (Adverse events; [2]): 1
- Ulcerative colitis, number of patients (Adverse events; [2]): 1
- Vertigo, number of patients (Adverse events; [2]): 1
- Anxiety, number of patients (Adverse events; [3]): 2
- Asthma, number of patients (Adverse events; [3]): 1
- Back pain, number of patients (Adverse events; [3]): 1
- Bladder spasm, number of patients (Adverse events; [3]): 1
- Constipation, number of patients (Adverse events; [3]): 1
- Epistaxis, number of patients (Adverse events; [3]): 2
- Gingival hyperplasia, number of patients (Adverse events; [3]): 1
- Hemorrhoids, number of patients (Adverse events; [3]): 1
- Hypertension, number of patients (Adverse events; [3]): 2
- Insomnia, number of patients (Adverse events; [3]): 1
- Keratoconjunctivitis sicca, number of patients (Adverse events; [3]): 1
- Stomatitis, number of patients (Adverse events; [3]): 1
- Urticaria, number of patients (Adverse events; [3]): 1
- Anal abscess, number of patients (Adverse events; [4]): 1
- Asthenia (muscle weakness), number of patients (Adverse events; [4]): 1
- Breast cellulitis, number of patients (Adverse events; [4]): 1
- Catheter-related infection, number of patients (Adverse events; [4]): 1
- Febrile neutropenia, number of patients (Adverse events; [4]): 2
- Fungal sepsis, number of patients (Adverse events; [4]): 1
- Hypotension, number of patients (Adverse events; [4]): 1
- Neutropenic sepsis, number of patients (Adverse events; [4]): 1
- Hemorrhage, number of patients (Adverse events; [5]): 1
- Hypophosphatemia, number of patients (Adverse events; [5]): 1
- Adverse events that were Grade 1 or 2 (Adverse events; five patients, 50 mg/day orally): 81%
- Dose-limiting toxicity (Adverse events; one patient (C) of five, 50 mg/day orally): generalized muscle weakness (Grade 3)
- IC50 (EPHA7): 221 nM
- IC50 (FLT4): 1.56 nM
